According to ChEMBL document CHEMBL4732262, “Identification of two novel thiophene analogues as inducers of autophagy mediated cell death in breast cancer cells” (Bioorg Med Chem, 2021):
Activity calls are given as the source filed them. The calls are words filed in the database; no cut-off is given here.

Assays:
MCF7 [1] = assay: Induction of apoptosis in human MCF7 cells assessed as late apoptotic cells at 2.5 uM after 24 hrs by annexin V-FITC/Propidium iodide staining based flow cytometric analysis (reference value: 0.2%); type: functional
MCF7 [2] = assay: Induction of autophagy in human MCF7 cells assessed as increase in IRE1 mRNA expression at 2.5 uM after 24 hrs by PCR microarray analysis; type: functional, cell-based
Procedure, shortened: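 MCF7 cells given 2.5 µM or DMSO for 24 h. cDNA run on an Unfolded Protein Response RT2 Profiler PCR array. Changes computed by 2^-ΔΔCt (log2) against control, normalised to the mean of ACTB, B2M, GAPDH, HPRT1 and RPLPO.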

MCF7 [3] = assay: Induction of autophagy in human MCF7 cells assessed as increase in p62 degradation at 2.5 uM after 24 hrs in presence of chloroquine by Western blot analysis; type: functional, cell-based
Procedure, shortened: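 MCF7 cells were given 2.5 µM compound alone or combined with 50 µM chloroquine, with DMSO control, for 24 h. Lysates were immunoblotted for p62 and LC3, with GAPDH as loading control. Band intensities were quantified by infrared imaging. At least two independent experiments.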

MCF7 [4] = assay: Induction of apoptosis in human MCF7 cells assessed as early apoptotic cells at 2.5 uM after 24 hrs by annexin V-FITC/Propidium iodide staining based flow cytometric analysis (reference value: 3.94%); type: functional
MCF7 [5] = assay: Induction of autophagy in human MCF7 cells assessed as increase in p62 degradation at 2.5 uM after 24 hrs by Western blot analysis; type: functional, cell-based
Procedure, shortened: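 MCF7 cells (~5 × 10^6) left untreated (DMSO control) or exposed to 2.5 µM compound for 24 h. Lysed in RIPA buffer, probed overnight at 4 °C, then given infrared-tagged secondary antibodies for 1 h at 37 °C and imaged by infrared scanning. LC3-II/I ratio and p62 taken by densitometry with GAPDH as loading control. Two independent experiments.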

MCF7 [6] = assay: Induction of apoptosis in human MCF7 cells assessed as increase in cell death at 2.5 uM after 24 hrs by EtBr/AO staining based fluorescence microscopic method relative to tanshinone-2A; type: functional
Procedure, shortened: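 MCF7 cells (~5 × 10^4 per well, on coverslips) were left untreated (DMSO control) or treated at 2.5 µM for 24 h. Cells were PBS-washed, stained with 1:1 EtBr/AO (0.4 mg/ml each), washed and mounted, then viewed by fluorescence microscopy (480 nm excitation, 515-530 nm barrier filter). 200 cells per sample were scored apoptotic, necrotic or viable; percentages were taken relative to live cells.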

MCF7 [7] = assay: Induction of autophagy in human MCF7 cells assessed as increase in GABARAPL2 mRNA expression at 2.5 uM after 24 hrs by RT-PCR analysis; type: functional, cell-based
Procedure, shortened: (§1)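 MCF7 cells given 2.5 µM or DMSO for 24 h. Total RNA extracted with TRIzol and reverse-transcribed, then SYBR Green qPCR across 34 autophagy-regulatory genes (95 °C 10 min; 40 cycles of 95 °C 15 s and 60 °C 1 min). Relative expression by 2^-ΔΔCt against housekeeping genes and DMSO control, shown as log2. Two independent experiments.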

MCF7 [8] = assay: Induction of autophagy in human MCF7 cells assessed as increase in GADD34 mRNA expression at 2.5 uM after 24 hrs by RT-PCR analysis; type: functional, cell-based
MCF7 [9] = assay: Induction of apoptosis in human MCF7 cells at 2.5 uM after 24 hrs by annexin V-FITC/Propidium iodide staining based flow cytometric analysis relative to tanshinone-2A; type: functional
MDA-MB-231 [10] = assay: Induction of apoptosis in human MDA-MB-231 cells assessed as reduction in number of cells at 2.5 uM by phase contrast microscopic method; type: functional, cell-based; settings: time 6-24 hrs, TDE = time-dependent effect
Procedure, shortened: (§2)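 ~5 × 10^4 cells in 6-well plates, either DMSO control or 2.5 µM. Morphology imaged at 0, 6, 12 and 24 h.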

MDA-MB-231 [11] = assay: Induction of apoptosis in human MDA-MB-231 cells assessed as necrotic cells at 2.5 uM after 24 hrs by annexin V-FITC/Propidium iodide staining based flow cytometric analysis (reference value: 0.65%); type: functional
MCF7 [12] = assay: Induction of autophagy in human MCF7 cells assessed as increase in Bcl2L11 mRNA expression at 2.5 uM after 24 hrs by RT-PCR analysis; type: functional, cell-based; procedure, shortened: as §1
MCF7 [13] = assay: Induction of autophagy in human MCF7 cells assessed as increase in GABARAP mRNA expression at 2.5 uM after 24 hrs by RT-PCR analysis; type: functional, cell-based; procedure, shortened: as §1
MCF7 [14] = assay: Induction of autophagy in human MCF7 cells assessed as increase in CHOP mRNA expression at 2.5 uM after 24 hrs by RT-PCR analysis; type: functional, cell-based
MCF7 [15] = assay: Induction of apoptosis in human MCF7cells assessed as reduction in size of cells at 2.5 uM by phase contrast microscopic method; type: functional, cell-based; settings: time 6-24 hrs, TDE = time-dependent effect; procedure, shortened: as §2
MCF7 [16] = assay: Induction of autophagy in human MCF7 cells expressing mCherry-tagged p62 assessed as reduction in p62 expression at 2.5 uM after 24 hrs by live-cell confocal microscopic analysis; type: functional, cell-based
Procedure, shortened: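 MCF7 cells were co-transfected with GFP-LC3 and mCherry-p62 constructs. 24 h later they were exposed to 2.5 µM compound, 50 µM chloroquine or DMSO for a further 24 h. Nuclei were stained with Hoechst 33342 and cells imaged by live-cell confocal microscopy. Two independent experiments.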

MCF7 [17] = assay: Induction of apoptosis in human MCF7 cells assessed as necrotic cells at 2.5 uM after 24 hrs by annexin V-FITC/Propidium iodide staining based flow cytometric analysis (reference value: 1.22%); type: functional
MCF7 [18] = assay: Induction of autophagy in human MCF7 cells assessed as increase in LC3-2 conversion level after 24 hrs by Western blot analysis; type: functional, cell-based; settings: dose 1.25-5 µM
Procedure, shortened: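 MCF7 cells exposed for 24 h to 0, 1.25, 2.5 or 5 µM. Western blot with GAPDH as loading control. LC3-II/I ratio obtained by densitometry. At least two independent experiments.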

MCF7 [19] = assay: Induction of autophagy in human MCF7 cells assessed as increase in ATG16L1 mRNA expression at 2.5 uM after 24 hrs by RT-PCR analysis; type: functional, cell-based; procedure, shortened: as §1
MCF7 [20] = assay: Induction of autophagy in human MCF7 cells assessed as increase in ATF4 protein expression at 2.5 uM after 24 hrs by Western blot analysis; type: functional, cell-based
Procedure, shortened: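 MCF7 or MDA-MB-231 cells given 2.5 µM or DMSO for 24 h, then lysed in RIPA buffer. Immunoblots probed overnight at 4 °C, followed by infrared-labelled secondary antibody for 1 h at 37 °C. Bands imaged and quantified densitometrically, with GAPDH as loading control. Representative of two independent experiments.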

MCF7 [21] = assay: Induction of apoptosis in human MCF7 cells assessed as increase in cleaved-PARP protein expression after 24 hrs by Western blot analysis; type: functional, cell-based; settings: dose 1.25-5 µM
MDA-MB-231 [22] = assay: Induction of apoptosis in human MDA-MB-231 cells at 2.5 uM after 24 hrs by annexin V-FITC/Propidium iodide staining based flow cytometric analysis relative to tanshinone-1; type: functional
MCF7 [23] = assay: Induction of autophagy in human MCF7 cells assessed as increase in GABARAPL1 mRNA expression at 2.5 uM after 24 hrs by RT-PCR analysis; type: functional, cell-based; procedure, shortened: as §1

Structure (SMILES) | Activity (MCF7 [1]) [%] | Activity (MCF7 [2]) | Activity (MCF7 [3]) | Activity (MCF7 [4]) [%] | Activity (MCF7 [5]) | fold change (FC) (MCF7 [6]) | Activity (MCF7 [7]) | Activity (MCF7 [8]) | fold change (FC) (MCF7 [9]) | Activity (MDA-MB-231 [10]) | Activity (MDA-MB-231 [11]) [%] | Activity (MCF7 [12]) | Activity (MCF7 [13]) | Activity (MCF7 [14]) | Activity (MCF7 [15]) | Activity (MCF7 [16]) | Activity (MCF7 [17]) [%] | Activity (MCF7 [18]) | Activity (MCF7 [19]) | Activity (MCF7 [20]) | further results
O=C1C(=O)c2sccc2-c2ccccc21 | 23.5 | Active | inactive | 31.4 | Active | 2 | Active | Active | >=2 | Tde | 26.8 | Active | Active | Active | Tde | Active | 22.2 | Dose-dependent effect | Active | Active | Activity (MCF7 [21]): Dose-dependent effect; fold change (FC) (MDA-MB-231 [22]): >=2; Activity (MCF7 [23]): Active
O=C1C(=O)c2ccsc2-c2ccccc21 | 19.1 | Active | inactive | 17.9 | Active | 2 | Active | Active | >=2 | Tde | 43.5 | Active | Active | Active | Tde | Active | 37.7 | Dose-dependent effect | Active | Active | Activity (MCF7 [21]): Dose-dependent effect; fold change (FC) (MDA-MB-231 [22]): >=2; Activity (MCF7 [23]): Active
